How the values were obtained:
[1] = Partition coefficient, logD of compound at pH 7.4 by HPLC analysis; format: physicochemical; conditions: octanol/water
In short: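 logD at pH 7.4 measured by HPLC.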

[2] = Kinetic solubility of the compound in pH 6.5 phosphate buffer after 30 mins by nephelometry; format: physicochemical; conditions: pH 6.5, 0.5 h
[3] = Kinetic solubility of the compound in pH 2 HCl after 30 mins by nephelometry; format: physicochemical; conditions: buffer, pH 2, 0.5 h
[4] = Cytotoxicity against human HepG2 cells after 72 hrs by CyQuant-Direct reagent based fluorescence assay; format: cell-based
Salmonella typhimurium = assay: Mutagenicity in Salmonella typhimurium TA98 assessed as increase in number of revertant colonies at 1250 to 5000 ug/ml in absence of ariclor-induced rat liver S9 fraction by Ames test relative to control; format: toxicity; conditions: salmonella enterica subsp. enterica serovar typhimurium
In short: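 Ames plate incorporation test run in two independent experiments across five Salmonella strains, with and without metabolic activation. Revertant colonies were counted per plate and compared with concurrent vehicle controls. A reproducible increase of ≥2-fold in revertant colony number over vehicle control was scored as evidence of mutagenicity.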

| logD [1] | Kinetic_solubility [2] | Kinetic_solubility [3] | SMILES | IC20 at 72 h [4] | fold change (FC) (Salmonella typhimurium) |
| --- | --- | --- | --- | --- | --- |
| 1.8 |  |  | Cc1[nH]nc2c1C(c1cc(-c3cccc(C(=O)O)c3)cc(C(F)(F)F)c1)(C(C)C)C(C#N)=C(N)O2 (racemic) |  |  |
|  | Soluble | Soluble | Cc1[nH]nc2c1C(c1cc(N3CC4CCCC4C3)cc(C(F)(F)F)c1)(C(C)C)C(C#N)=C(N)O2 (racemic) |  |  |
|  | Soluble | Soluble | Cc1[nH]nc2c1C(c1cc(F)cc(-c3ccncc3)c1)(C(C)C)C(C#N)=C(N)O2 (racemic) |  |  |
| 1.2 |  |  | Cc1[nH]nc2c1C(c1cc(F)cc(N3CCC(C(=O)O)CC3)c1)(C(C)C)C(C#N)=C(N)O2 (racemic) |  |  |
|  |  |  | Cc1[nH]nc2c1C(c1cc(-c3cccnc3)cc(C(F)(F)F)c1)(C(C)C)C(C#N)=C(N)O2 (racemic) | 18.9 µM |  |
|  | Soluble | Soluble | Cc1[nH]nc2c1C(c1cc(F)cc(N3CCOCC3)c1)(C(C)C)C(C#N)=C(N)O2 (racemic) |  |  |
| 1.6 | Soluble | Soluble | Cc1[nH]nc2c1C(c1cc(N3CCC(C(=O)O)CC3)cc(C(F)(F)F)c1)(C(C)C)C(C#N)=C(N)O2 (racemic) |  |  |
| 1.4 |  |  | Cc1[nH]nc2c1C(c1cc(C#N)cc(-c3cccc(C(=O)O)c3)c1)(C(C)C)C(C#N)=C(N)O2 (racemic) |  |  |
| 1.5 | Soluble | Soluble | Cc1[nH]nc2c1C(c1cc(F)cc(-c3cccc(C(=O)O)c3)c1)(C(C)C)C(C#N)=C(N)O2 (racemic) |  | >= 2 |
|  | Soluble | Soluble | Cc1[nH]nc2c1C(c1cc(N3CCS(=O)(=O)CC3)cc(C(F)(F)F)c1)(C(C)C)C(C#N)=C(N)O2 (racemic) |  |  |
| 1.7 | Soluble | Soluble | COc1ccc(-c2cc(C(F)(F)F)cc(C3(C(C)C)C(C#N)=C(N)Oc4n[nH]c(C)c43)c2)cc1C(=O)O (racemic) |  |  |

Source: ChEMBL document CHEMBL4014337, “Antimalarial Inhibitors Targeting Serine Hydroxymethyltransferase (SHMT) with in Vivo Efficacy and Analysis of their Binding Mode Based on X-ray Cocrystal Structures” (J Med Chem, 2017)
